What all share (assay type): cell-based
One test has as its system HUVEC. Nature of the test: MTT cytotoxicity assay, HUVEC. The settings on record: read-out: IC50 HUVEC. Put shortly: (§1)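 MTT viability assay run in parallel on MCF-7, HeLa and non-cancerous HUVEC cells. Test concentrations: benzimidazole derivatives at 50–250 μM and benzothiazole derivatives at 5–100 μM. IC50 derived from the MTT read-out.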
On the technique in general: Formazan colour is commonly taken as a measure of viable cells.

The subject of another test is MCF-7. Nature of the test: MTT cytotoxicity assay, MCF-7. Put shortly: as §1
In a further test the test system is HeLa. Nature of the test: MTT cytotoxicity assay, HeLa. The settings on record: read-out: IC50 HeLa. Put shortly: as §1
Where [1] appears, read: read-out: IC50 MCF-7, MTT, MCF-7 cells.

Read-outs that look alike come from different tables or passages of the source.

This note sets out measurements from publication PMC12491069 (Bioorganic & medicinal chemistry letters, 2025).

Broadly, the IC50 is the concentration needed to halve the response being measured.

Regarding `COc1cccc2c1C(=O)c1c(O)c3c(c(O)c1C2=O)C[C@@](O)(C(=O)CO)C[C@@H]3O[C@H]1C[C@H](N)[C@H](O)[C@H](C)O1` [Doxorubicin], the IC50 in the test on HUVEC (Homo sapiens, HUVEC) worked out at 93 ± 0.54 µM; in the test with MCF-7 (Homo sapiens, MCF7, read-out: IC50 MCF-7) it was 17.44 ± 0.04 µM; in the test with HeLa (Homo sapiens, HeLa), 1.45 ± 0.15 µM.
Take `Nc1c(C(=O)Nc2ccc(F)cc2)sc2nc(-c3cccs3)cc(C(F)(F)F)c12` [FDI-6]: the IC50 with HUVEC (MTT, non-cancerous HUVEC line) worked out at 240.3 ± 1.14 µM; in the test with MCF-7 (setting [1]), 25.8 ± 2.41 µM; with HeLa (MTT, HeLa cells) it was 18.9 ± 0.89 µM.
The matching figures for `N#Cc1ccc(COC[C@H]2O[C@@H](n3c(NCc4ccc(Cl)c(Cl)c4)nc4c(N)ncnc43)[C@H](O)[C@@H]2O)cc1` [VER-155008]: 150 ± 2.23 µM, 23.9 ± 1.09 µM and 55.26 ± 0.25 µM.
